Assay outcomes (PubChem BioAssay)
A selection: hits, their analogues and other compounds. The true share with any hit is near 1.8%.
UHRF1 binding: blocks human UHRF1 binding to methylated DNA; inhibition, % at 4.4 µM; Q96T88; 370,000 compounds, 0.75% hits; UHRF1 binding to methylated oligo, TR-FRET; in the data active means inhibition above about 21%;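 further: UHRF1 SRA domain binding a hemimethylated CpG hairpin DNA probe; 0% = median of test compound wells and 100% = reference inhibitor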
Casp6 inh: inhibitors of human caspase-6. 350,000 compounds, 0.53% hits. purified caspase-6, Z-VEID-R110 cleavage fluorescence. inhibition, % at 12.5 µM. P55212;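 active means mean inhibition across replicates at least about 35%, with every replicate also reaching that limit, limit read from the data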;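 further: 0% = median of neutral control wells and 100% = no fluorescence left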
MBD2 inh: MBD2-methylated oligo binding inhibition | 370,000 compounds, 0.31% hits | TR-FRET, MBD2 binding to methylated oligonucleotide | inhibition, % at 4.4 µM; in the data active means inhibition above about 13%
Target sequence (Q9UBB5 whole entry, looked up): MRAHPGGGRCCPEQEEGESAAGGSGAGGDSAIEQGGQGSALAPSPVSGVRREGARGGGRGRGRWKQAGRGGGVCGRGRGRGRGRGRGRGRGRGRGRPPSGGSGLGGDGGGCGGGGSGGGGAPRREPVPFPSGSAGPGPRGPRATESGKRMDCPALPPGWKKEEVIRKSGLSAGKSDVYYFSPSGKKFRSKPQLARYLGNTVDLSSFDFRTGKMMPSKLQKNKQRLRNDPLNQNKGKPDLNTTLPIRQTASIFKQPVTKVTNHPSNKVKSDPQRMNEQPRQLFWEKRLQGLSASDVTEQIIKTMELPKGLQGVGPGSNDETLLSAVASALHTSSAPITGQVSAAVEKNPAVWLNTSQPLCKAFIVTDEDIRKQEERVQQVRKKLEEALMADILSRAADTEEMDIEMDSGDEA
TDP2 inh: TDP2 (human) inhibition, absorbance primary screen. inhibition, % at 12.8 µM. recombinant TDP2, T5PNP hydrolysis, p-nitrophenol absorbance 415 nm. O95551. AID 720702. 370,000 compounds, 0.34% hits;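 active means inhibition above the mean of all tested compounds plus 3 SD, set per campaign, cut at about 25% in these data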;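 further: 0% = DMSO with enzyme and 100% = buffer with substrate but no TDP2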
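Evaluation: % inhibition relative to enzyme-containing and enzyme-free wells. Material: recombinant human TDP2. Benchmarks: enzyme-free and DMSO wells. Timing: enzyme reaction with compound for 2 h at 37 °C. Compound dosing: 12.8 µM only. Measured by: p-Nitrophenol epi absorbance. Reagent: T5PNP substrate at 5 mM, a TopII-DNA adduct mimic. Replication: single well per compound.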
LEDGF integ inh: blocks HIV-1 LEDGF/p75-dependent DNA integration. AID 743269. inhibition, % at 3.7 µM. 370,000 compounds, 0.64% hits. TR-FRET IN-LEDGF/p75 DNA integration, Eu/Cy5;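 active means inhibition above the screen-wide mean plus 3 SD, cut at about 13% in these data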;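 further: signal is the Cy5 over europium emission ratio at 671 and 618 nm; 0% = plate median of compound wells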
NSD2 HMT inh: NSD2 (human) methyltransferase inhibition | inhibition, % at 12.5 µM | NSD2 peptide methylation, AlphaScreen, 120 min | 310,000 compounds, 0.54% hits | O96028; in the data active means inhibition above about 50%
Alpha artifact: counter-screen for NSD2 inhibitors: AlphaScreen artifacts; shares compounds with NSD2 HMT inh; AlphaScreen artifact counterscreen, preloaded methylated H4 peptide; AC35, µM (highest dose often 10 µM), for inactives: at the top dose activity change, negative = signal loss; 1,500 compounds, 9.4% hits; AID 1053174; call rule not given here
Active calls of the source: *; . = no result shown.

SMILES	UHRF1 binding	Casp6 inh	MBD2 inh	TDP2 inh	LEDGF integ inh	NSD2 HMT inh	Alpha artifact
Cc1cc(=O)cc(C)n1-c1ccc(O)cc1	-1	8	1	-6	2	71*	-2%
CCn1cc(S(=O)(=O)Nc2ccc(C)c(Cl)c2)cn1	0	1	3	11	-1	0	.
CCN(CC)c1ccc(C(=C2C=CC(=[N+](CC)CC)C=C2)c2ccc(N(CC)CC)cc2)cc1	-2	25	-2	-7	-22	154*	0.43µM*
COc1ccc(-c2cnc3c(c2)C(=O)N([C@@H](C)CO)C[C@@H](C)[C@H](CN(C)C(=O)Cc2ccccn2)O3)cc1	.	2	.	.	.	.	.
COc1cccc(NC(=O)C2CCCN2C(=O)Nc2ccccc2)c1 (stereo not drawn)	-2	.	0	2	0	2	.
NC1=NC(=Nc2ccc(Br)cc2)c2ccccc21	1	0	-3	0	-1	53*	-9%
COc1cccc2c1N1C(=O)c3c(C(=O)O)cccc3C1CC2(C)C (stereo not drawn)	-1	.	-1	-1	3	101*	-1%
O=C(Cn1cnc2sc(-c3ccccc3)cc2c1=O)NCc1ccccc1	3	.	4	-10	4	1	.
NC(=O)C1CCN(C2=C(NS(=O)(=O)c3ccc(Cl)cc3)C(=O)c3ccccc3C2=O)CC1	-13	8	-12	11	3	77*	-4%
Cn1c(=O)cc(SCC(=O)N2CCOCC2)c2ccc(Cl)cc21	0	.	2	-3	0	55*	0%
CNC(=S)NC(CC(=O)OC)c1ccc2c(c1)OCO2 (stereo not drawn)	-4	-5	-2	1	0	56*	-2%
COc1ccc(NC(=O)N(C)C[C@H]2Oc3c(NC(=O)c4cc(C)nn4C)cccc3C(=O)N([C@H](C)CO)C[C@@H]2C)cc1	.	2	.	.	.	.	.
COc1ccc(NC(=O)CN(C)S(=O)(=O)c2ccc(C)cc2)c([N+](=O)[O-])c1	8	-2	0	-8	2	67*	-4%
O=C(CSc1ccc(-c2cccnc2)nn1)N1CCCC1	2	1	4	-10	-8	52*	2%
CCOC(=O)CC(NS(=O)(=O)c1ccc2[nH]cc(C(=O)O)c(=O)c2c1)c1ccc(OCC)c(OC)c1 (stereo not drawn)	19	54*	9	8	6	68*	-1%
O=C(NCC[C@@H]1CC[C@H](NS(=O)(=O)c2ccc(Oc3ccccc3)cc2)[C@@H](CO)O1)C1CC1	.	-2	.	.	.	.	.
CCCc1cn(CC[C@H]2CC[C@H](NC(=O)C3CCCC3)[C@@H](CO)O2)nn1	.	0	.	.	.	.	.
CC=Cc1ccc2n(c1=O)C[C@H]1[C@H](CO)[C@@H](C(=O)NC3CCC3)N(C(=O)C3CCC3)[C@@H]21 (mixture of isomers)	.	-2	.	.	.	.	.
CC(=O)Nc1cccc(NC(=O)c2ccc3[nH]c(C)c(C)c3c2)c1	0	0	5	0	-7	8	.
COc1ccc2c3c([nH]c2c1)[C@H](CO)N(Cc1nccs1)CC31CCN(C(=O)C2CCCC2)CC1	.	1	.	.	.	.	.
Cc1cc(-c2ccc(C)c(S(=O)(=O)N3CCN(c4ccccn4)CC3)c2)on1	2	2	3	1	0	131*	-3%
CCCNC(=O)C[C@H]1C[C@@H]2c3cc(N(C)C)ccc3O[C@@H]2[C@@H](CO)O1	.	12	.	.	.	.	.
O=C(O)c1ccc(/C=C2/SC(=S)N(Cc3ccccc3)C2=O)cc1	3	2	2	-1	-1	2	.
O=C(O)c1ccc2cccnc2c1O	-1	4	-1	14	6	61*	-5%
Cc1ccc(C(=O)C2CCN(S(=O)(=O)c3ccc(C(=O)O)cc3)CC2)cc1	6	.	4	-13	-3	66*	-5%
COc1cc(/C=C/[N+](=O)[O-])ccc1OCc1cccc(C(=O)O)c1	.	.	.	.	.	82*	-18%
CC(C)N(C(=O)[C@H]1C[C@H](CC(=O)NCCc2ccccn2)C(=O)N2CCc3c([nH]c4cc(-c5ccco5)ccc34)[C@]12C)C(C)C	-1	-5	0	-11	9	.	.
CC[n+]1c(/C=C/c2c[nH]c3ccccc23)ccc2cc(C)ccc21	-91	-11	-34	5	1	108*	-15%
